Key:
Assay type in all cases: cell-based; call rule not given here
[1] = biological target: T1, Aryl hydrocarbon receptor (Mus musculus, UniProt P30561); test: Agonist activity at AHR in mouse HC11 cells assessed as upregulation of Cyp1a1 gene expression at 10 uM after 48 hrs by RT-PCR analysis relative to control; settings: hc11, 48 h
T1 sequence (P30561 whole entry): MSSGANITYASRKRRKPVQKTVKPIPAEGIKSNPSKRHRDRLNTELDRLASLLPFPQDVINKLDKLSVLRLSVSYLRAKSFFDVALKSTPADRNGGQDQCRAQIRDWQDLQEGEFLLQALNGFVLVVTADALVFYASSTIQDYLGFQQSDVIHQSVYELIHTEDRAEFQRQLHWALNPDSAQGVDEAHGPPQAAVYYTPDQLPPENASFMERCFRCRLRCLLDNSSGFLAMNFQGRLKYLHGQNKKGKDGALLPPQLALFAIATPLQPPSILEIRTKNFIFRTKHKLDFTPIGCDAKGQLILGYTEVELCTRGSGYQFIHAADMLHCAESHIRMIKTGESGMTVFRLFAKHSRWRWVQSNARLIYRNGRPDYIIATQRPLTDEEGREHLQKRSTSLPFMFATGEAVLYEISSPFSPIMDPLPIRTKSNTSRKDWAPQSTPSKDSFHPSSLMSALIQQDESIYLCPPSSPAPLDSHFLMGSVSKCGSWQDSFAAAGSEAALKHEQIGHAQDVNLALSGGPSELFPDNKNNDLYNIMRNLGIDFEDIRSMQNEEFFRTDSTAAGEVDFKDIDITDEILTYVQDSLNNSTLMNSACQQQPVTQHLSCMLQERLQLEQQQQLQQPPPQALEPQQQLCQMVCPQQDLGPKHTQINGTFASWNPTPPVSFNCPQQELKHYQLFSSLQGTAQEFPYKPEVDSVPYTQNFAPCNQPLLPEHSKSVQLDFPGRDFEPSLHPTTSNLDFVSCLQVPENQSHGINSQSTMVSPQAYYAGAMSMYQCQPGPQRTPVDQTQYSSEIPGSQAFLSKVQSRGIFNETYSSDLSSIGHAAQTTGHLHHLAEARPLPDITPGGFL
Outline: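 HC11 mammary epithelial cells were exposed for 48 hours to 10 μM compound. Expression of the AHR target gene Cyp1a1 served as the activity read-out.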

[2] = biological target: T1, Aryl hydrocarbon receptor; test: Agonist activity at AHR in FVB/N mouse primary mammary epithelial cells assessed as upregulation of desmoglein-3 protein level at 10 uM after 144 hrs by Western blot analysis in presence of FGF2; settings: epithelial cell
[3] = biological target: T1, Aryl hydrocarbon receptor; test: Agonist activity at AHR in FVB/N mouse primary mammary epithelial cells assessed as upregulation of desmoglein-3 protein level at 10 nM after 144 hrs by Western blot analysis in presence of FGF2; settings: epithelial cell, 0.01 µM

Activity [1] [%] | Activity [2] | SMILES | Activity [3]
1.59 |  | Clc1cccc(-c2noc(-c3ccc(Cl)cc3Cl)n2)c1 | 
0.25 |  | O=[N+]([O-])c1cc(O)ccc1-c1nc(-c2ccccc2)no1 | 
0.66 |  | C#CCOc1ccc(-c2noc(-c3ccc(Cl)cc3Cl)n2)cc1 | 
8.25 |  | O=[N+]([O-])c1cc(Cl)ccc1-c1nc(-c2ccncc2)no1 | 
58.63 | Active | Nc1cc(C(F)(F)F)ccc1-c1nc(-c2ccccc2)no1 | 
25.79 | Not Active | Clc1ccc(-c2nc(-c3ccccc3)no2)c(Cl)c1Cl | 
0.42 |  | COc1ccc(-c2nc(-c3ccccc3)no2)c([N+](=O)[O-])c1 | 
5.91 |  | Clc1ccc(-c2nc(-c3ccccc3Cl)no2)c(Cl)c1 | 
122.64 | Active | O=[N+]([O-])c1cc(F)ccc1-c1nc(-c2ccccc2)no1 | 
8.15 |  | Clc1ccc(-c2noc(-c3ccc(Cl)cc3Cl)n2)cc1 | 

Second part, the molecule before the results:

SMILES | Activity [1] [%] | Activity [2] | Activity [3]
C#CCOc1ccc(-c2noc(-c3ccc(Cl)cc3N)n2)cc1 | 0.38 |  | 
C#CCOc1ccc(-c2nc(-c3ccccc3)no2)c([N+](=O)[O-])c1 | 2.43 |  | 
C#CCOc1ccc(-c2noc(-c3ccc(Cl)cc3[N+](=O)[O-])n2)cc1 | 0.29 |  | 
O=C(O)c1cccc(-c2noc(-c3ccccc3F)n2)c1 [ATALUREN] | 3.71 |  | 
Nc1cc(Cl)ccc1-c1nc(-c2ccccc2)no1 | 638.8 | Active | 
Clc1cc2c(cc1Cl)Oc1cc(Cl)c(Cl)cc1O2 [2,3,7,8-TETRACHLORODIBENZO-P-DIOXIN] |  |  | Active
COC(=O)c1cccc(-c2noc(-c3ccc(Cl)cc3Cl)n2)c1 | 0.18 |  | 
O=[N+]([O-])c1cc(C(F)(F)F)ccc1-c1nc(-c2ccccc2)no1 | 0.36 |  | 
Clc1ccc(-c2nc(-c3ccncc3)no2)c(Cl)c1Cl | 0.53 |  | 
CC(=O)Oc1ccc(-c2nc(-c3ccncc3)no2)c([N+](=O)[O-])c1 | 0.35 |  | 
C=CCOc1ccc(-c2noc(-c3ccc(Cl)cc3N)n2)cc1 | 0.62 |  | 
COC(=O)Oc1ccc(-c2nc(-c3ccccc3)no2)c([N+](=O)[O-])c1 | 0.39 |  | 
Clc1ccc(-c2nc(-c3ccncc3)no2)c(Cl)c1 | 0.37 |  | 
FC(F)(F)c1cccc(-c2noc(-c3ccc(Cl)cc3Cl)n2)c1 | 1.84 | Not Active | 
Clc1ccc(-c2nc(-c3ccccc3)no2)c(Cl)c1 | 128.53 | Active | 
COC(=O)c1cccc(-c2noc(-c3ccccc3F)n2)c1 | 0.29 |  | 
